In ChEMBL document CHEMBL4400576, “Identification of Pyrazolo[1,5-a]pyridine-3-carboxamide Diaryl Derivatives as Drug Resistant Antituberculosis Agents” (ACS Med Chem Lett, 2019):
≈ marks a conversion by molar mass, not a printed value.

Legend:
[1] = tested on: Mycobacterium tuberculosis; experiment: Antibacterial activity against Mycobacterium tuberculosis H37Rv harboring LuxAB incubated for 10 days under anaerobic conditions followed by incubation under aerobic conditions for 28 hrs by LORA method; assay type: functional
Outline: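 MIC against H37Rv by low oxygen recovery assay (LORA). Test concentrations 0.02 to 5 μg/mL.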

[2] = tested on: Mycobacterium tuberculosis; experiment: Antibacterial activity against RMP-resistant Mycobacterium tuberculosis after 7 days by microplate alamar blue assay; assay type: functional; settings: 168 h
Outline: (§1)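 MABA MIC against rINH and rRMP Mtb strains. Test concentrations 0.002 to 0.5 μg/mL.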

[3] = tested on: Mycobacterium tuberculosis; experiment: Antibacterial activity against INH-resistant Mycobacterium tuberculosis after 7 days by microplate alamar blue assay; assay type: functional; settings: 168 h; outline: as §1
[4] = tested on: Mycobacterium tuberculosis; experiment: Antitubercular activity against Mycobacterium tuberculosis H37Ra harboring pTYOK infected in Balb/c mouse assessed as reduction in bacterial burden administered once daily via oral gavage for 5 days measured post last dose by luminometric method; assay type: functional, organism-based
Outline: (§2)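 Mice infected i.v. with log-phase selectable marker-free autoluminescent Mtb H37Ra, 2 ×10^6 CFU per mouse. Dosed once daily by oral gavage for 5 consecutive days at 10 or 50 mg/kg/day. Untreated group received CMC-Na. Bacterial burden read daily as bioluminescence (RLU) in the same live mice.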

[5] = tested on: Mycobacterium tuberculosis; experiment: Antitubercular activity against Mycobacterium tuberculosis H37Ra harboring pTYOK infected in Balb/c mouse assessed as reduction in spleen bacterial burden at 50 mg/kg, po administered once daily via gavage for 5 days measured post last dose by luminometric method; assay type: functional; outline: as §2
[6] = tested on: Mycobacterium tuberculosis; experiment: Antitubercular activity against Mycobacterium tuberculosis H37Ra harboring pTYOK infected in Balb/c mouse assessed as reduction in lung bacterial burden at 50 mg/kg, po administered once daily via gavage for 5 days measured post last dose by luminometric method; assay type: functional; outline: as §2
[7] = tested on: Mycobacterium tuberculosis; experiment: Antitubercular activity against Mycobacterium tuberculosis H37Ra harboring pTYOK infected in Balb/c mouse assessed as reduction in spleen bacterial burden at 10 mg/kg, po administered once daily via gavage for 5 days measured post last dose by luminometric method; assay type: functional; outline: as §2
[8] = tested on: Mycobacterium tuberculosis; experiment: Antitubercular activity against Mycobacterium tuberculosis H37Ra harboring pTYOK infected in Balb/c mouse assessed as reduction in lung bacterial burden at 10 mg/kg, po administered once daily via gavage for 5 days measured post last dose by luminometric method; assay type: functional; outline: as §2

Compound: COc1ccn2nc(C)c(C(=O)NCc3ccc(-c4ccc(OC(F)(F)F)cc4)cc3C)c2c1
- MIC90 [1]: > 5 µg/mL

Compound: COc1ccn2nc(C)c(C(=O)NCc3ccc(-c4ccc(OC(F)(F)F)cc4)nc3)c2c1
- MIC90 [2]: 0.458 µg/mL (≈ 1 µM)
- MIC90 [3]: 0.004 µg/mL (≈ 0.00876 µM)
- MIC90 [1]: 4.36 µg/mL (≈ 9.55 µM)

Compound: COc1ccn2nc(C)c(C(=O)NCc3ccc(-c4ccc(OC(F)(F)F)cc4)cn3)c2c1
- MIC90 [2]: < 0.002 µg/mL
- Activity [4]: Dose-dependent effect
- fold change (FC) [5]: 0.61 log10RLU
- MIC90 [3]: 0.002 µg/mL (≈ 0.00438 µM)
- fold change (FC) [6]: 1 log10RLU
- MIC90 [1]: > 5 µg/mL

Compound: COc1ccn2nc(C)c(C(=O)NCc3nnc(-c4ccc(OC(F)(F)F)cc4)o3)c2c1
- MIC90 [1]: > 5 µg/mL

Compound: COc1ccn2nc(C)c(C(=O)NCc3ccc(-c4ccc(OC(F)(F)F)cc4)c(C(F)(F)F)c3)c2c1
- MIC90 [2]: < 0.002 µg/mL
- MIC90 [3]: 0.003 µg/mL (≈ 0.00573 µM)
- MIC90 [1]: > 5 µg/mL

Compound: COc1ccn2nc(C)c(C(=O)NCc3ccc(-c4ccc(OC(F)(F)F)cc4)c(C)c3)c2c1
- MIC90 [2]: < 0.002 µg/mL
- MIC90 [3]: < 0.002 µg/mL
- MIC90 [1]: 2.28 µg/mL (≈ 4.86 µM)

Compound: COc1ccn2nc(C)c(C(=O)NCc3ccc(-c4ccc(OC(F)(F)F)cc4)cc3C(F)(F)F)c2c1
- MIC90 [1]: > 5 µg/mL

Compound: COc1nc2ccc(Br)cc2cc1[C@@H](c1ccccc1)[C@@](O)(CCN(C)C)c1cccc2ccccc12 [BEDAQUILINE]
- MIC90 [2]: < 0.016 µg/mL
- MIC90 [3]: < 0.016 µg/mL

Compound: COc1ccn2nc(C)c(C(=O)NCc3cnc(-c4ccc(OC(F)(F)F)cc4)s3)c2c1
- MIC90 [1]: > 5 µg/mL

Compound: CO[C@H]1/C=C/O[C@@]2(C)Oc3c(C)c(O)c4c(O)c(c(/C=N/N5CCN(C)CC5)c(O)c4c3C2=O)NC(=O)/C(C)=C\C=C\[C@H](C)[C@H](O)[C@@H](C)[C@@H](O)[C@@H](C)[C@H](OC(C)=O)[C@@H]1C [RIFAMPIN]
- MIC90 [2]: > 2 µg/mL
- fold change (FC) [7]: 1.34 log10RLU
- MIC90 [3]: < 0.008 µg/mL
- MIC90 [1]: 2.95 µg/mL (≈ 3.58 µM)
- fold change (FC) [8]: 1.42 log10RLU

Compound: COc1ccn2nc(C)c(C(=O)NCc3ccc(-c4ccc(OC(F)(F)F)cc4)c(OC)c3)c2c1
- MIC90 [2]: < 0.002 µg/mL
- MIC90 [3]: 0.003 µg/mL (≈ 0.00618 µM)
- MIC90 [1]: > 5 µg/mL

Compound: COc1ccn2nc(C)c(C(=O)NCc3ccc(-c4ccc(OC(F)(F)F)cc4)cc3F)c2c1
- MIC90 [2]: < 0.002 µg/mL
- MIC90 [3]: 0.004 µg/mL (≈ 0.00845 µM)
- MIC90 [1]: > 5 µg/mL

Compound: COc1ccn2nc(C)c(C(=O)NCc3cn(-c4ccc(OC(F)(F)F)cc4)nn3)c2c1
- MIC90 [1]: > 5 µg/mL

Compound: COc1ccn2nc(C)c(C(=O)NCc3ccc(-c4ccc(OC(F)(F)F)cc4)cc3OC)c2c1
- MIC90 [1]: 2.25 µg/mL (≈ 4.63 µM)

Compound: CC(=O)NC[C@H]1CN(c2ccc(N3CCOCC3)c(F)c2)C(=O)O1 [LINEZOLID]
- MIC90 [2]: 1.87 µg/mL (≈ 5.54 µM)
- MIC90 [3]: 0.953 µg/mL (≈ 2.82 µM)
- MIC90 [1]: 5.98 µg/mL (≈ 17.7 µM)

Compound: COc1ccn2nc(C)c(C(=O)NCc3ncc(-c4ccc(OC(F)(F)F)cc4)o3)c2c1
- MIC90 [1]: 2.84 µg/mL (≈ 6.36 µM)

Compound: COc1ccn2nc(C)c(C(=O)NCc3ccc(-c4ccc(OC(F)(F)F)cc4)s3)c2c1
- MIC90 [2]: 0.465 µg/mL (≈ 1.01 µM)
- MIC90 [3]: 0.002 µg/mL (≈ 0.00433 µM)
- MIC90 [1]: > 5 µg/mL

Compound: NNC(=O)c1ccncc1 [ISONIAZID]
- MIC90 [2]: 0.438 µg/mL (≈ 3.19 µM)
- MIC90 [3]: > 8 µg/mL
- MIC90 [1]: > 128 µg/mL

Compound: COc1ccn2nc(C)c(C(=O)NCc3ccc(-c4ccc(OC(F)(F)F)cc4)c(F)c3)c2c1
- MIC90 [2]: < 0.002 µg/mL
- MIC90 [3]: 0.004 µg/mL (≈ 0.00845 µM)
- MIC90 [1]: > 5 µg/mL

Compound: COc1ccn2nc(C)c(C(=O)NCc3ncc(-c4ccc(OC(F)(F)F)cc4)[nH]3)c2c1
- MIC90 [1]: > 5 µg/mL
